Source: ChEMBL document CHEMBL1121819, “Potential anticonvulsants. 1. 5-Benzylhydantoins” (J Med Chem, 1981)
Calls of active or inactive are those of the source.

Assays:
[1] = Acute toxicity measured in mice when administered intraperitoneally; format: organism-based; details: mus sp., in vivo, ip
Rattus norvegicus [2] = assay: (§1) Anticonvulsant activity was measured by the ability to prevent intraperitoneally; format: functional
Outline: (§2)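 Pentylenetetrazole (90 mg/kg ip) given after ip pretreatment with test agent as suspension in 0.5% methylcellulose; controls received diluent. Animals observed 15 min; protection = absence of clonic seizures. ED50 in mg/kg.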

Rattus norvegicus [3] = assay: Anticonvulsant activity measured to prevent maximal electroshock seizure in rats when administered intraperitoneally; format: functional; details: ip
Outline: (§3)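 Male Sprague–Dawley rats (160–300 g) given compound ip as suspension in 0.5% methylcellulose (10 mL/kg), 30 min before electroshock; 150 mA via corneal electrodes for 0.2 s. Protection = abolition of hind-limb tonic extensor component. ED50 in mg/kg.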

Mus musculus [4] = assay: Neurological deficit (Loss of coordination) was measured in the mice using rotarod test when administered intraperitoneally; format: functional; details: ip
Outline: (§4)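 Mice dosed ip, then placed on rotarod turning at 11 rpm; failure to stay on for at least 1 min scored as loss of coordination. ED50 in mg/kg.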

Rattus norvegicus [5] = assay: Acute toxicity of was measured in rat by po administration when administered intraperitoneally; format: organism-based; details: in vivo
Mus musculus [6] = assay: Anticonvulsant activity was measured by the ability to prevent maximal electroshock seizure in mice when administered intraperitoneally; format: functional; details: ip
Outline: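 Male ICR (Blue Spruce) mice, 19–22 g, dosed ip as suspension in 0.5% methylcellulose (10 mL/kg) 30 min prior to corneal electroshock, 50 mA for 0.2 s. Mice scored protected if hind-limb extensor phase was blocked; ED50 in mg/kg.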

[7] = (§5) Acute toxicity of was measured in rat by ip administration when administered intraperitoneally; format: organism-based; details: in vivo
Rattus norvegicus [8] = species: Rattus norvegicus; assay: Peak time of anticonvulsant activity against MES was determined; format: functional
Outline: (§6)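 Separate groups of rats dosed ip at approximate ED84 and challenged by maximal electroshock (150 mA, 0.2 s, corneal electrodes) at 0.5, 1, 2, 3 or >6 h after dosing; protection = hind-limb extensor blocked. Time of peak activity/duration in h.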

Rattus norvegicus [9] = assay: Anticonvulsant activity was measured by the ability to prevent maximal electroshock seizure in rat when administered intraperitoneally; format: functional; details: ip; outline: as §3
[10] = as §5; format: organism-based; details: in vivo; remark: listed apart in the source
Mus musculus [11] = assay: Loss of righting reflex was measured in the mice when administered intraperitoneally; format: functional; details: ip
[12] = Acute toxicity of was measured in rat by ip administration of the compound; format: organism-based; details: in vivo
Rattus norvegicus [13] = assay: Peak time of anticonvulsant activity against MES was determined ip; format: functional; outline: as §6
Mus musculus [14] = assay: as §1; format: functional; details: ip; outline: as §2
Mus musculus [15] = assay: Neurological deficit was measured in the mice using rotarod test when administered intraperitoneally; format: functional; details: ip; outline: as §4
Mus musculus [16] = assay: Anticonvulsant activity was measured by the ability to prevent matrazol induced threshold clonic seizures in mice when administered intraperitoneally; format: functional; details: ip
Outline: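 Mice were pretreated intraperitoneally 30 min before pentylenetetrazole (90 mg/kg ip). Compounds were given as a 0.5% methylcellulose suspension at 10 mL/kg; controls received diluent. Animals were watched for 15 min and counted protected if clonic seizures were prevented. The ED50 is the dose protecting half the animals.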

Rattus norvegicus [17] = species: Rattus norvegicus; assay: Peak time of anticonvulsant activity against MES was determined; 4-6; format: functional; outline: as §6
Mus musculus [18] = assay: Tolerance was tested in maximal electroshock seizures test in mice when administered intraperitoneally; Yes; format: functional, organism-based
[19] = Acute toxicity of was measured in rat by po administration of the compound; format: organism-based; details: in vivo
Rattus norvegicus [20] = assay: Anticonvulsant activity was measured by the ability to prevent intraperitoneally; Inactive; format: functional, organism-based; outline: as §2

| Compound | LD50 [1] [mg/kg] | ED50 (Rattus norvegicus [2]; ip) [mg/kg] | ED50 (Rattus norvegicus [3]) [mg/kg] | also measured |
| --- | --- | --- | --- | --- |
| CN1C(=O)NC(Cc2cccc(C(F)(F)F)c2)C1=O (centres undefined) | 350 | > 100 | > 50 |  |
| COc1ccc(OC)c(/C=C2/NC(=O)NC2=O)c1 | > 500 | > 200 | > 50 |  |
| O=C1NC(Cc2cccc(C(F)(F)F)c2)C(=O)N1CCBr (centres undefined) |  |  | > 50 |  |
| COc1ccc(CC2(C)NC(=O)NC2=O)cc1OC (centres undefined) | > 500 | > 200 | > 50 |  |
| CC1(Cc2cccc(C(F)(F)F)c2)NC(=O)NC1=O (centres undefined) |  |  | > 50 |  |
| O=C1NC(Cc2cccc(C(F)(F)F)c2)C(=O)N1CCO (centres undefined) |  | 100 | 45 |  |
| N#CCCN1C(=O)NC(Cc2cccc(C(F)(F)F)c2)C1=O (centres undefined) |  |  | > 50 |  |
| O=C1NC(=O)/C(=C\c2cccc(Br)c2)N1 | > 500 | > 200 | > 50 |  |
| CCCC(CCC)C(=O)O [VALPROIC ACID] |  | > 500 |  | ED50 (Mus musculus [4]): 415 mg/kg; LD50 (Rattus norvegicus [5]): 1530 mg/kg; ED50 (Mus musculus [6]): 260 mg/kg; LD50 [7]: 838 mg/kg; Duration of action (Rattus norvegicus [8]): ~5 h; ED50 (Rattus norvegicus [9]): 94.8 mg/kg; LD50 [10]: 1040 mg/kg |
| COc1ccc(/C=C2/NC(=O)NC2=O)cc1OC | > 500 | > 50 | > 200 |  |
| O=C1NC(=O)C(c2ccccc2)(c2cccc(C(F)(F)F)c2)N1 (centres undefined) | > 100 | > 200 | > 50 |  |
| COc1ccc(CC2(C)NC(=O)NC2=O)c(OC)c1 (centres undefined) | > 600 |  | > 50 |  |
| COc1ccc(OC)c(CC2(C)NC(=O)NC2=O)c1 (centres undefined) | > 800 |  | > 50 |  |
| COc1ccc(CC2NC(=O)NC2=O)cc1OC (centres undefined) |  | > 200 | > 50 |  |
| O=C1NC(=O)/C(=C\c2cccc(C(F)(F)F)c2)N1 | 350 | > 200 | ~50 |  |
| CN1C(=O)NC(Cc2cccc(Br)c2)C1=O (centres undefined) | 500 | ~100 | 30 |  |
| O=C1NC(=O)/C(=C\c2cccc(Cl)c2)N1 |  | > 200 | ~50 |  |
| O=C1NC(=O)C(Cc2cccc(Br)c2)N1 (centres undefined) |  | > 200 | > 50 |  |
| O=C1NC(=O)C(Cc2cccc(C(F)(F)F)c2)N1 (centres undefined) | 350 |  | 23 | ED50 (Mus musculus [4]): 65 mg/kg; ED50 (Mus musculus [11]): 160 mg/kg; LD50 [12]: 410 mg/kg; ED50 (Mus musculus [6]): 70 mg/kg; Duration of action (Rattus norvegicus [13]): 4 h; ED50 (Mus musculus [14]): 17.5 mg/kg; ED50 (Rattus norvegicus [2]): ~100 mg/kg |
| COc1ccc(OC)c(CC2NC(=O)NC2=O)c1 (centres undefined) |  |  | > 50 |  |
| O=C1NC(=O)C(c2ccccc2)(c2ccccc2)N1 [PHENYTOIN] | 100 |  | 9.6 | ED50 (Mus musculus [15]): 135 mg/kg; ED50 (Mus musculus [11]): 82 mg/kg; LD50 [12]: 280 mg/kg; ED50 (Mus musculus [6]): 8.5 mg/kg; ED50 (Mus musculus [16]): 50 mg/kg; Duration of action (Rattus norvegicus [17]): 4 h; Tolerance (Mus musculus [18]): Active; LD50 [19]: > 1000 mg/kg; ED50 (Rattus norvegicus [20]): inactive |
| O=C1NC(=O)C(Cc2cccc(Cl)c2)N1 (centres undefined) |  | ~150 | > 50 |  |
| CCOC(=O)CN1C(=O)NC(Cc2cccc(C(F)(F)F)c2)C1=O (centres undefined) | 500 | > 100 | > 50 |  |
| CC1(Cc2ccc3ccccc3c2)NC(=O)NC1=O (centres undefined) |  |  | > 50 |  |
